Measured values as given in ChEMBL document CHEMBL1151238, “New stilbene derivatives from Calligonum leucocladum” (2004).
In brackets after ≈: the same amount, converted by molar mass.

Legend:
Assay type in all cases: functional
Staphylococcus aureus [1] = assay: Antimicrobial activity against methicillin-resistant Staphylococcus aureus 12 after 24 hrs
Method in brief: (§1)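 Overnight 37 °C Mueller-Hinton broth cultures of clinical isolates or strain COL were diluted in 0.85% NaCl and spotted by inoculator at about 10⁶ cfu/mL. Plates were held 37 °C for 24 h. MIC was taken as the lowest concentration giving complete growth inhibition.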

Staphylococcus aureus [2] = assay: Antimicrobial activity against methicillin-resistant Staphylococcus aureus 8 after 24 hrs; method in brief: as §1
Staphylococcus aureus [3] = assay: Antimicrobial activity against methicillin-resistant Staphylococcus aureus 4 after 24 hrs; method in brief: as §1
Staphylococcus aureus [4] = assay: Antimicrobial activity against methicillin-resistant Staphylococcus aureus 5 after 24 hrs; method in brief: as §1
Staphylococcus aureus [5] = assay: Antimicrobial activity against methicillin-resistant Staphylococcus aureus COL after 24 hrs; method in brief: as §1
[6] = DPPH radical scavenging activity assessed as ratio of absorbance at 20 uM relative to L-cysteine
Method in brief: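 Test compound at 20 μM in ethanolic solution, mixed with ethanol, 50 mM MES buffer (pH 5.5) and 0.5 mM DPPH in ethanol. Decrease in absorbance at 517 nm read after 30 min. L-Cysteine served as reference. Value given as the ratio of absorbance between L-cysteine and test compound.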

Staphylococcus aureus [7] = assay: Antimicrobial activity against methicillin-resistant Staphylococcus aureus 1 after 24 hrs; method in brief: as §1
Staphylococcus aureus [8] = assay: Antimicrobial activity against methicillin-resistant Staphylococcus aureus 2 after 24 hrs; method in brief: as §1

Compound | MIC (Staphylococcus aureus [1]) | MIC (Staphylococcus aureus [2]) | MIC (Staphylococcus aureus [3]) | MIC (Staphylococcus aureus [4]) | MIC (Staphylococcus aureus [5]) | Ratio [6] | MIC (Staphylococcus aureus [7]) | MIC (Staphylococcus aureus [8])
O=C(OC[C@H]1O[C@@H](Oc2cc(O)cc(/C=C/c3ccc(O)cc3)c2)[C@H](O)[C@@H](O)[C@@H]1O)c1cc(O)c(O)c(O)c1 | 250 µg/mL (≈ 461 µM) | 125 µg/mL (≈ 230 µM) | 125 µg/mL (≈ 230 µM) | > 250 µg/mL | > 250 µg/mL | 1.3 | 125 µg/mL (≈ 230 µM) | 125 µg/mL (≈ 230 µM)
CC(=O)O[C@@H]1CO[C@@H](Oc2cc(O)cc(/C=C/c3ccc(O)cc3)c2)[C@H](O)[C@H]1O |  |  |  |  |  | 0.2 |  | 
OC[C@H]1O[C@@H](Oc2cc(O)cc(/C=C/c3ccc(O)cc3)c2)[C@H](O)[C@@H](O)[C@@H]1O |  |  |  |  |  | 0.54 |  | 
OC[C@H]1O[C@@H](Oc2cc(O)cc(/C=C/c3ccccc3)c2)[C@H](O)[C@@H](O)[C@@H]1O |  |  |  |  |  | 0.14 |  | 
Oc1ccc(/C=C/c2cc(O)cc(O[C@@H]3OC[C@@H](O)[C@H](O)[C@H]3O)c2)cc1 |  |  |  |  |  | 0.42 |  | 
Cc1onc(-c2ccccc2)c1C(=O)N[C@@H]1C(=O)N2[C@@H]1SC(C)(C)[C@@H]2C(=O)O [OXACILLIN] | 512 µg/mL (≈ 1280 µM) | 256 µg/mL (≈ 638 µM) | 256 µg/mL (≈ 638 µM) | 256 µg/mL (≈ 638 µM) | 512 µg/mL (≈ 1280 µM) |  | 512 µg/mL (≈ 1280 µM) | 256 µg/mL (≈ 638 µM)
Oc1cc(O)cc(/C=C/c2ccccc2)c1 [PINOSYLVIN] | > 250 µg/mL | > 250 µg/mL | > 250 µg/mL | 125 µg/mL (≈ 589 µM) | 125 µg/mL (≈ 589 µM) | 0.52 | > 250 µg/mL | > 250 µg/mL
Oc1ccc(/C=C/c2cc(O)cc(O)c2)cc1 [RESVERATROL] | > 250 µg/mL | > 250 µg/mL | > 250 µg/mL | > 250 µg/mL | > 250 µg/mL | 1.77 | > 250 µg/mL | > 250 µg/mL
